Laboratory results from ChEMBL document CHEMBL1148833, “3-Hydroxychromones as cyclin-dependent kinase inhibitors: synthesis and biological evaluation” (Bioorg Med Chem Lett, 2007).

What was measured:
[1] = target: Cyclin-dependent kinase 2 (Homo sapiens, UniProt P24941); experiment: Inhibition of CDK2
[2] = tested on: EJ; experiment: Cytotoxicity against EJ cells after 48 hrs; type: functional; details: Homo sapiens
In short: (§1)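 Exponentially growing cells exposed to compound at various concentrations for 48 h, then cell numbers measured; concentration giving 50% growth inhibition determined; means of three experiments.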

[3] = tested on: SW-620; experiment: Cytotoxicity against SW620 cells after 48 hrs; type: functional; details: Homo sapiens, SW-620, 48 h; in short: as §1
[4] = tested on: HCT-116; experiment: Cytotoxicity against HCT116 cells after 48 hrs; type: functional; details: Homo sapiens, HCT-116, 48 h; in short: as §1
[5] = tested on: MDA-MB-468; experiment: Cytotoxicity against MDA-MB-468 cells after 48 hrs; type: functional; details: Homo sapiens, MDA-MB-468, 48 h; in short: as §1
[6] = target: Cyclin-dependent kinase 1 (Homo sapiens, UniProt P06493); experiment: Inhibition of CDK1
Sequence of Cyclin-dependent kinase 1 (P06493 whole entry): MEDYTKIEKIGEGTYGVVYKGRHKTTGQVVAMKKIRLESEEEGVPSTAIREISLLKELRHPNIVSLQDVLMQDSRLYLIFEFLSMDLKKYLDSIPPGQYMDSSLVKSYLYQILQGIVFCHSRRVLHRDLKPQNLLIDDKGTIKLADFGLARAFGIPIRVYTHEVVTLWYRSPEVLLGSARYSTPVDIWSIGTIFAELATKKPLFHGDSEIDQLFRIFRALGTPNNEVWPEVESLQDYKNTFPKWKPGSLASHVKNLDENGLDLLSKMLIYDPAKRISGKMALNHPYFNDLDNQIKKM

SMILES	IC50 [1] [nM]	GI50 [2] [nM]	also measured
O=c1c(O)c(-c2ccc(O)c(O)c2)oc2ccccc12	4000		
O=c1cc(-c2ccc(O)c(O)c2)oc2c(O)c(O)ccc12	> 500000		
O=c1cc(-c2ccc(O)c(O)c2)oc2ccccc12	> 500000		
CCN(CC)c1cc(C)cc2c(=O)c(O)c(-c3ccc(O)c(O)c3)oc12	1600		
Cc1cc(N)c2oc(-c3ccc(O)c(O)c3)c(O)c(=O)c2c1	630		
Cc1cc(N2C(=O)CNC2=O)c2oc(-c3ccc(O)c(O)c3)c(O)c(=O)c2c1	4000		
Cc1cc(N2C(=O)CN(C)C2=O)c2oc(-c3ccc(O)c(O)c3)c(O)c(=O)c2c1	56	1100	
Cc1cc(N2CCCS2(=O)=O)c2oc(-c3ccc(O)c(O)c3)c(O)c(=O)c2c1		600	GI50 [3]: 900 nM; GI50 [4]: 280 nM; GI50 [5]: 1000 nM; IC50 [6]: 130 nM
Cc1cc(N2CCCC2)c2oc(-c3ccc(O)c(O)c3)c(O)c(=O)c2c1	3000		
Cc1cc(N2CCCCC2)c2oc(-c3ccc(O)c(O)c3)c(O)c(=O)c2c1	2600		
Cc1cc(N2CCN(C)CC2)c2oc(-c3ccc(O)c(O)c3)c(O)c(=O)c2c1	640		
Cc1cc(N2C(=O)CCC2=O)c2oc(-c3ccc(O)c(O)c3)c(O)c(=O)c2c1	1500	1200	
Cc1cc(N2CCCS2(=O)=O)c2oc(-c3ccc(O)cc3)c(O)c(=O)c2c1		270	GI50 [3]: 570 nM; GI50 [4]: 340 nM; GI50 [5]: 620 nM; IC50 [6]: 450 nM
Cc1cc(N2CCCC2=O)c2oc(-c3ccc(O)c(O)c3)c(O)c(=O)c2c1	1600		
Cc1cc(N2C(=O)CCCC2=O)c2oc(-c3ccc(O)c(O)c3)c(O)c(=O)c2c1	4400		
Cc1cc(N2CCCS2(=O)=O)c2oc(-c3ccc(O)c(C#N)c3)c(O)c(=O)c2c1			IC50 [6]: 160 nM
Cc1cc(N2CCCS2(=O)=O)c2oc(-c3ccc(O)c(C(F)(F)F)c3)c(O)c(=O)c2c1	1700	1300	GI50 [4]: 910 nM; IC50 [6]: 63 nM
Cc1cc(N2CCCS2(=O)=O)c2oc(-c3ccc(O)c(Cl)c3)c(O)c(=O)c2c1	190	65	GI50 [3]: 64 nM; GI50 [4]: 37 nM; GI50 [5]: 180 nM; IC50 [6]: 33 nM
Cc1cc(N2CCCS2(=O)=O)c2oc(-c3ccc(O)c(Br)c3)c(O)c(=O)c2c1		64	GI50 [3]: 52 nM; GI50 [4]: 17 nM; GI50 [5]: 230 nM; IC50 [6]: 19 nM
O=c1c(O)c(-c2ccc(O)c(O)c2)oc2cc(O)ccc12 [FISETIN]	5000		
O=c1cc(-c2ccc(O)c(O)c2)oc2cc(O)cc(O)c12 [LUTEOLIN]	20000		
O=c1c(O)c(-c2ccc(O)c(O)c2)oc2cc(O)cc(O)c12 [QUERCETIN]	40000		
